Source: ChEMBL document CHEMBL5724801, “EUbOPEN Chemogenomics Library - Multiplex” (2024)
Values joined by “and” are separate entries in the source; they are usually repeats but may differ in a detail not shown here. Equal entries are not always repeated.

Key:
Format in all cases: toxicity, cell-based
[1] = tested on: Fibroblast; experiment: Multiplex assay against human fibroblast
Summary of the method: (§1)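 Cells were classed with CellPathfinder machine-learning gating, first as Hoechst high-intensity objects or normal cells, then (normal cells) as healthy, pyknosed or fragmented nuclei, and finally (pyknosed cells) as mitotic or apoptotic. Staining of live cells at seeding used Hoechst33342, BioTracker Green Microtubule Cytoskeleton Dye, MitoTracker Red and Annexin V Alexa Fluor 680, with imaging on a CQ1 microscope at 37°C and 5% CO2 after compound addition. Tubulin, mitochondrial-mass and membrane-permeability phenotypes are per cents of healthy-nucleus cells.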

[2] = tested on: HEK-293T; experiment: Multiplex assay against HEK293T; details: human; summary of the method: as §1
[3] = tested on: U2OS; experiment: Multiplex assay against U2OS; details: human; summary of the method: as §1
[4] = 12 h, 1 µM, compound concentration 1 uM
[5] = 12 h, 10 µM, compound concentration 10 uM
[6] = 24 h, 1 µM, compound concentration 1 uM
[7] = 24 h, 10 µM, compound concentration 10 uM
[8] = 48 h, 1 µM, compound concentration 1 uM
[9] = 48 h, 10 µM, compound concentration 10 uM

O=C(O)Cc1ccccc1Nc1c(Cl)cccc1Cl [DICLOFENAC]
Population Apoptotic (%) [1, 4]: 43% and 33%
Population Fragmented Nuclei (%) [1, 4]: 14% and 25%
Population Healthy Nuclei (%) [1, 4]: 67% and 49%
Population Hoechst High Intensity Objects (%) [1, 4]: 0% and 2%
Population Membrane Permeable-Phenotype (%) [1, 4]: 1% and 7%
Population Mitochondria Different-Phenotype (%) [1, 4]: 6%
Population Mitotic Cells (%) [1, 4]: 56% and 66%
Population Normal (%) [1, 4]: 99% and 97%
Population Pyknosed Nuclei (%) [1, 4]: 17% and 25%
Population Tubulin-Different-Phenotype (%) [1, 4]: 25% and 49%
Population Apoptotic (%) [1, 5]: 32% and 38%
Population Fragmented Nuclei (%) [1, 5]: 14% and 36%
Population Healthy Nuclei (%) [1, 5]: 68% and 46%
Population Hoechst High Intensity Objects (%) [1, 5]: 0% and 6%
Population Membrane Permeable-Phenotype (%) [1, 5]: 0% and 16%
Population Mitochondria Different-Phenotype (%) [1, 5]: 5% and 8%
Population Mitotic Cells (%) [1, 5]: 68% and 61%
Population Normal (%) [1, 5]: 99% and 93%
Population Pyknosed Nuclei (%) [1, 5]: 17%
Population Tubulin-Different-Phenotype (%) [1, 5]: 24% and 54%
Population Apoptotic (%) [1, 6]: 52% and 35%
Population Fragmented Nuclei (%) [1, 6]: 15% and 28%
Population Healthy Nuclei (%) [1, 6]: 66% and 49%
Population Hoechst High Intensity Objects (%) [1, 6]: 2% and 3%
Population Membrane Permeable-Phenotype (%) [1, 6]: 0% and 12%
Population Mitochondria Different-Phenotype (%) [1, 6]: 4% and 6%
Population Mitotic Cells (%) [1, 6]: 47% and 64%
Population Normal (%) [1, 6]: 97% and 96%
Population Pyknosed Nuclei (%) [1, 6]: 17% and 21%
Population Tubulin-Different-Phenotype (%) [1, 6]: 29% and 50%
Population Apoptotic (%) [1, 7]: 30% and 50%
Population Fragmented Nuclei (%) [1, 7]: 16% and 31%
Population Healthy Nuclei (%) [1, 7]: 68% and 50%
Population Hoechst High Intensity Objects (%) [1, 7]: 5% and 2%
Population Membrane Permeable-Phenotype (%) [1, 7]: 0% and 8%
Population Mitochondria Different-Phenotype (%) [1, 7]: 5% and 10%
Population Mitotic Cells (%) [1, 7]: 69% and 50%
Population Normal (%) [1, 7]: 94% and 97%
Population Pyknosed Nuclei (%) [1, 7]: 15% and 18%
Population Tubulin-Different-Phenotype (%) [1, 7]: 19% and 55%
Population Apoptotic (%) [1, 8]: 85% and 57%
Population Fragmented Nuclei (%) [1, 8]: 21% and 36%
Population Healthy Nuclei (%) [1, 8]: 61% and 53%
Population Hoechst High Intensity Objects (%) [1, 8]: 3% and 5%
Population Membrane Permeable-Phenotype (%) [1, 8]: 4%
Population Mitochondria Different-Phenotype (%) [1, 8]: 4%
Population Mitotic Cells (%) [1, 8]: 15% and 42%
Population Normal (%) [1, 8]: 96% and 94%
Population Pyknosed Nuclei (%) [1, 8]: 16% and 10%
Population Tubulin-Different-Phenotype (%) [1, 8]: 24% and 44%
Population Apoptotic (%) [1, 9]: 73% and 30%
Population Fragmented Nuclei (%) [1, 9]: 22% and 35%
Population Healthy Nuclei (%) [1, 9]: 65% and 50%
Population Hoechst High Intensity Objects (%) [1, 9]: 3%
Population Membrane Permeable-Phenotype (%) [1, 9]: 0% and 4%
Population Mitochondria Different-Phenotype (%) [1, 9]: 3% and 6%
Population Mitotic Cells (%) [1, 9]: 26% and 69%
Population Normal (%) [1, 9]: 96%
Population Pyknosed Nuclei (%) [1, 9]: 12% and 14%
Population Tubulin-Different-Phenotype (%) [1, 9]: 28% and 53%
Population Apoptotic (%) [2, 4]: 36% and 52%
Population Fragmented Nuclei (%) [2, 4]: 7%
Population Healthy Nuclei (%) [2, 4]: 77% and 79%
Population Hoechst High Intensity Objects (%) [2, 4]: 5% and 10%
Population Membrane Permeable-Phenotype (%) [2, 4]: 0%
Population Mitochondria Different-Phenotype (%) [2, 4]: 53% and 61%
Population Mitotic Cells (%) [2, 4]: 63% and 47%
Population Normal (%) [2, 4]: 94% and 89%
Population Pyknosed Nuclei (%) [2, 4]: 14% and 13%
Population Tubulin-Different-Phenotype (%) [2, 4]: 32% and 23%
Total Cell Count [2, 4]: 376 and 324
Population Apoptotic (%) [2, 5]: 30% and 57%
Population Fragmented Nuclei (%) [2, 5]: 7%
Population Healthy Nuclei (%) [2, 5]: 77% and 75%
Population Hoechst High Intensity Objects (%) [2, 5]: 6% and 14%
Population Membrane Permeable-Phenotype (%) [2, 5]: 0%
Population Mitochondria Different-Phenotype (%) [2, 5]: 45% and 68%
Population Mitotic Cells (%) [2, 5]: 69% and 42%
Population Normal (%) [2, 5]: 93% and 85%
Population Pyknosed Nuclei (%) [2, 5]: 14% and 17%
Population Tubulin-Different-Phenotype (%) [2, 5]: 35%
Total Cell Count [2, 5]: 480 and 370
Population Apoptotic (%) [2, 6]: 30% and 45%
Population Fragmented Nuclei (%) [2, 6]: 7% and 6%
Population Healthy Nuclei (%) [2, 6]: 76% and 78%
Population Hoechst High Intensity Objects (%) [2, 6]: 3% and 10%
Population Membrane Permeable-Phenotype (%) [2, 6]: 0%
Population Mitochondria Different-Phenotype (%) [2, 6]: 44% and 37%
Population Mitotic Cells (%) [2, 6]: 69% and 54%
Population Normal (%) [2, 6]: 96% and 89%
Population Pyknosed Nuclei (%) [2, 6]: 15% and 14%
Population Tubulin-Different-Phenotype (%) [2, 6]: 24% and 9%
Total Cell Count [2, 6]: 456 and 418
Population Apoptotic (%) [2, 7]: 25% and 49%
Population Fragmented Nuclei (%) [2, 7]: 10%
Population Healthy Nuclei (%) [2, 7]: 77% and 75%
Population Hoechst High Intensity Objects (%) [2, 7]: 4% and 9%
Population Membrane Permeable-Phenotype (%) [2, 7]: 0%
Population Mitochondria Different-Phenotype (%) [2, 7]: 29% and 50%
Population Mitotic Cells (%) [2, 7]: 74% and 50%
Population Normal (%) [2, 7]: 95% and 90%
Population Pyknosed Nuclei (%) [2, 7]: 12% and 14%
Population Tubulin-Different-Phenotype (%) [2, 7]: 29% and 26%
Total Cell Count [2, 7]: 650 and 462
Population Apoptotic (%) [2, 8]: 23% and 33%
Population Fragmented Nuclei (%) [2, 8]: 11% and 15%
Population Healthy Nuclei (%) [2, 8]: 82% and 79%
Population Hoechst High Intensity Objects (%) [2, 8]: 2%
Population Membrane Permeable-Phenotype (%) [2, 8]: 1%
Population Mitochondria Different-Phenotype (%) [2, 8]: 22% and 16%
Population Mitotic Cells (%) [2, 8]: 76% and 66%
Population Normal (%) [2, 8]: 97%
Population Pyknosed Nuclei (%) [2, 8]: 6% and 4%
Population Tubulin-Different-Phenotype (%) [2, 8]: 15% and 10%
Total Cell Count [2, 8]: 730 and 697
Population Apoptotic (%) [2, 9]: 36%
Population Fragmented Nuclei (%) [2, 9]: 12% and 16%
Population Healthy Nuclei (%) [2, 9]: 80% and 75%
Population Hoechst High Intensity Objects (%) [2, 9]: 3% and 4%
Population Membrane Permeable-Phenotype (%) [2, 9]: 1% and 0%
Population Mitochondria Different-Phenotype (%) [2, 9]: 17% and 36%
Population Mitotic Cells (%) [2, 9]: 63%
Population Normal (%) [2, 9]: 96% and 95%
Population Pyknosed Nuclei (%) [2, 9]: 7%
Population Tubulin-Different-Phenotype (%) [2, 9]: 18% and 17%
Total Cell Count [2, 9]: 883 and 649
Population Apoptotic (%) [3, 4]: 90% and 84%
Population Fragmented Nuclei (%) [3, 4]: 15% and 13%
Population Healthy Nuclei (%) [3, 4]: 78% and 76%
Population Hoechst High Intensity Objects (%) [3, 4]: 5% and 0%
Population Membrane Permeable-Phenotype (%) [3, 4]: 4% and 5%
Population Mitochondria Different-Phenotype (%) [3, 4]: 4% and 2%
Population Mitotic Cells (%) [3, 4]: 10% and 15%
Population Normal (%) [3, 4]: 94% and 99%
Population Pyknosed Nuclei (%) [3, 4]: 6% and 10%
Population Tubulin-Different-Phenotype (%) [3, 4]: 4% and 2%
Total Cell Count [3, 4]: 164
Population Apoptotic (%) [3, 5]: 75% and 72%
Population Fragmented Nuclei (%) [3, 5]: 20% and 14%
Population Healthy Nuclei (%) [3, 5]: 68% and 76%
Population Hoechst High Intensity Objects (%) [3, 5]: 2% and 3%
Population Membrane Permeable-Phenotype (%) [3, 5]: 8%
Population Mitochondria Different-Phenotype (%) [3, 5]: 4% and 3%
Population Mitotic Cells (%) [3, 5]: 25% and 27%
Population Normal (%) [3, 5]: 97% and 96%
Population Pyknosed Nuclei (%) [3, 5]: 11% and 9%
Population Tubulin-Different-Phenotype (%) [3, 5]: 4% and 8%
Total Cell Count [3, 5]: 258
Population Apoptotic (%) [3, 6]: 92% and 87%
Population Fragmented Nuclei (%) [3, 6]: 15% and 19%
Population Healthy Nuclei (%) [3, 6]: 76% and 70%
Population Hoechst High Intensity Objects (%) [3, 6]: 4% and 3%
Population Membrane Permeable-Phenotype (%) [3, 6]: 2% and 5%
Population Mitochondria Different-Phenotype (%) [3, 6]: 2%
Population Mitotic Cells (%) [3, 6]: 7% and 12%
Population Normal (%) [3, 6]: 95% and 96%
Population Pyknosed Nuclei (%) [3, 6]: 7% and 10%
Population Tubulin-Different-Phenotype (%) [3, 6]: 2%
Total Cell Count [3, 6]: 191 and 165
Population Apoptotic (%) [3, 7]: 72% and 81%
Population Fragmented Nuclei (%) [3, 7]: 17% and 15%
Population Healthy Nuclei (%) [3, 7]: 72% and 77%
Population Hoechst High Intensity Objects (%) [3, 7]: 0% and 1%
Population Membrane Permeable-Phenotype (%) [3, 7]: 3% and 5%
Population Mitochondria Different-Phenotype (%) [3, 7]: 1% and 2%
Population Mitotic Cells (%) [3, 7]: 27% and 18%
Population Normal (%) [3, 7]: 99% and 98%
Population Pyknosed Nuclei (%) [3, 7]: 10% and 7%
Population Tubulin-Different-Phenotype (%) [3, 7]: 2% and 4%
Total Cell Count [3, 7]: 311 and 153
Population Apoptotic (%) [3, 8]: 100% and 83%
Population Fragmented Nuclei (%) [3, 8]: 17% and 15%
Population Healthy Nuclei (%) [3, 8]: 71% and 70%
Population Hoechst High Intensity Objects (%) [3, 8]: 4% and 3%
Population Membrane Permeable-Phenotype (%) [3, 8]: 4%
Population Mitochondria Different-Phenotype (%) [3, 8]: 2% and 4%
Population Mitotic Cells (%) [3, 8]: 0% and 16%
Population Normal (%) [3, 8]: 95% and 96%
Population Pyknosed Nuclei (%) [3, 8]: 10% and 14%
Population Tubulin-Different-Phenotype (%) [3, 8]: 2% and 4%
Total Cell Count [3, 8]: 271 and 216
Population Apoptotic (%) [3, 9]: 86% and 100%
Population Fragmented Nuclei (%) [3, 9]: 16% and 12%
Population Healthy Nuclei (%) [3, 9]: 73% and 75%
Population Hoechst High Intensity Objects (%) [3, 9]: 2% and 1%
Population Membrane Permeable-Phenotype (%) [3, 9]: 6%
Population Mitochondria Different-Phenotype (%) [3, 9]: 1%
Population Mitotic Cells (%) [3, 9]: 13% and 0%
Population Normal (%) [3, 9]: 97% and 98%
Population Pyknosed Nuclei (%) [3, 9]: 10% and 11%
Population Tubulin-Different-Phenotype (%) [3, 9]: 2% and 6%
Total Cell Count [3, 9]: 436 and 220
